Experiment [1] deals with Prostaglandin G/H synthase 1 (Ovis aries) (UniProt P05979). Put plainly: Inhibition of ram seminal vesicles COX-1 using arachidonic acid as substrate at 50 ug/ml preincubated for 5 mins followed by substrate addition after 20 mins by competitive PGE2 EIA method.
Experiment [2] deals with T1, Prostaglandin G/H synthase 2 (Ovis aries, UniProt P79208).
T1 sequence (P79208 whole entry): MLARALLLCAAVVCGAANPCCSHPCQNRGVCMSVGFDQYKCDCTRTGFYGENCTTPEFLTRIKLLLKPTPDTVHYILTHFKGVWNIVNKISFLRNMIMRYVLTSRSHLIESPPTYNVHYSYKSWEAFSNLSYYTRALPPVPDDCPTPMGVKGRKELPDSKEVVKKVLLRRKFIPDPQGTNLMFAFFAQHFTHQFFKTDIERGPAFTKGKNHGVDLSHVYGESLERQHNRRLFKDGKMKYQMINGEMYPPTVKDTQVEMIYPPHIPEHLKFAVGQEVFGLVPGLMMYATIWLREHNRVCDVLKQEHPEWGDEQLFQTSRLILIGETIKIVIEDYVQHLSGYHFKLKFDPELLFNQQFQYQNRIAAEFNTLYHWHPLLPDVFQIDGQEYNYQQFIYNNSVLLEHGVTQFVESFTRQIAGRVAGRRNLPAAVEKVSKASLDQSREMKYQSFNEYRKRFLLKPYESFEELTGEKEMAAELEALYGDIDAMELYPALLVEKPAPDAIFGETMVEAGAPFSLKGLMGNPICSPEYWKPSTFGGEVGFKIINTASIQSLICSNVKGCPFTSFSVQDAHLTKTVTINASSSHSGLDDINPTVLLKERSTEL
The experiment is described as follows: Inhibition of sheep placental cotyledons COX-2 using arachidonic acid as substrate preincubated for 5 mins followed by substrate addition after 20 mins by competitive PGE2 EIA method. The method in brief:
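Purified sheep placental PGHS-2 at 0.2 units/well in 0.1 M Tris/HCl with 18 mM epinephrine hydrogen tartrate, hematin and Na EDTA. Samples were preincubated for 5 min at room temperature, then arachidonic acid in ethanol was added to start the reaction. After 20 min at 37 °C the reaction was stopped with 10% formic acid. PGE2 was measured by competitive EIA absorbance, and inhibition was calculated relative to a blank.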

The target in experiment [3] is T2, Prostaglandin G/H synthase 2 (Homo sapiens) (UniProt P35354).
T2 sequence (whole entry): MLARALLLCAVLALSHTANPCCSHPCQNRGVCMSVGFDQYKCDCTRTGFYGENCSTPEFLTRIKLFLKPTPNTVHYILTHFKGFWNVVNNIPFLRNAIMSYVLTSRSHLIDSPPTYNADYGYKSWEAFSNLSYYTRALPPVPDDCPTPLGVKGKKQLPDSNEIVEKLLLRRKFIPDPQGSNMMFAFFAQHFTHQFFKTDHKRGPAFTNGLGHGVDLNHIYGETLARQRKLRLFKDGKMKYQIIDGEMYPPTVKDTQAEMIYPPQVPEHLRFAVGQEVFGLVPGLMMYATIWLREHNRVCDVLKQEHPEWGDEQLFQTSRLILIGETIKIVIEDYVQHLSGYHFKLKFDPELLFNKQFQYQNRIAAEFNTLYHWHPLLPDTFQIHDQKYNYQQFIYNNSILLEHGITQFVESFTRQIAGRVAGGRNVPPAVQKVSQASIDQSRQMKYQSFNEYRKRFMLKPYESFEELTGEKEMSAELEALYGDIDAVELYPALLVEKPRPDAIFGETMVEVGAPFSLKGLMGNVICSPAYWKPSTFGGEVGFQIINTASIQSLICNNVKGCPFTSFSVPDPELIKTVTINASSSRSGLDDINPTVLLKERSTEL
Put plainly: Inhibition of COX2 in differentiated human THP1 cells assessed as […] LPS-induced COX2 gene expression at 50 ug/ml preincubated for 1 hr followed by LPS induction measured after 3 hrs by real-time PCR analysis. The class given is cell-based. To be noted: THP-1. A digest of the protocol:
(§1)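 THP-1 monocytes differentiated to macrophages with 12 nM PMA for 48 h. Cells were treated with compound ([…]) for 1 h, with 0.1% DMSO as calibrator. They were then stimulated with LPS O55:B5 at 7.5 ng/ml, except the DMSO well, for another 3 h. Cells were washed twice with cold PBS. Total RNA was extracted and reverse-transcribed. TaqMan qPCR was run in duplicate with GAPDH as reference.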

The nature of experiment [4]: Downregulation of NF-kappaB1 gene expression in differentiated human THP1 cells stimulated with LPS at 50 ug/ml preincubated for 1 hr followed by LPS stimulation measured after 3 hrs by real-time PCR analysis. The conditions noted are these: THP-1. The experiment is classed as functional, cell-based. A digest of the protocol: as §1
For orientation: In qPCR the cycle at which signal appears reflects the starting amount.

Calls of active or inactive are those of the source. No cut-off for these calls is given here.

The term inhibition denotes the change of the read-out against control, counted positive when it falls. The term IC50 denotes the concentration at which inhibition is half-maximal. A low value points to greater potency.

Chain of Prostaglandin G/H synthase 1 (Ovis aries) (P05979 whole entry, looked up): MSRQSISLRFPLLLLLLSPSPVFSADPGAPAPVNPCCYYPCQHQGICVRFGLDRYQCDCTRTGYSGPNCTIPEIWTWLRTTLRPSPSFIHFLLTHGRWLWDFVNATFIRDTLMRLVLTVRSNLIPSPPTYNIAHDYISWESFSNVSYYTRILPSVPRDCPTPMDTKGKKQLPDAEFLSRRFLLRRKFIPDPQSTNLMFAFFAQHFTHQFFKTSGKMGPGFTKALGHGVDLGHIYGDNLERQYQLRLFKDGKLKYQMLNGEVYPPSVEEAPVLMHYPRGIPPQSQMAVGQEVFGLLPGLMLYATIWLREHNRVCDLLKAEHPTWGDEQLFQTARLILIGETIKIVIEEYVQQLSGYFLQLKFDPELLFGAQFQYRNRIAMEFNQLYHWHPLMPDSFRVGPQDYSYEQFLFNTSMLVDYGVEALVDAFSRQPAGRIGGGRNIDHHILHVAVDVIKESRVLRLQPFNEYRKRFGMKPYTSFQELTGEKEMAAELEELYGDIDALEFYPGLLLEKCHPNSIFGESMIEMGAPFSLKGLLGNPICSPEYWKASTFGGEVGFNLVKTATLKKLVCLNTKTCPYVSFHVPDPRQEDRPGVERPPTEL

Turning to `CC1=CC(c2ccc(C(F)(F)F)cc2)NC(=S)N1` (racemic), the inhibition in experiment [1] was 0.92%.
The same measure, in the same setting: the figure for `CC1=CC(c2ccc(Br)cc2)NC(=S)N1` (racemic) is 15.4%.
In experiment [2], `CC1=CC(c2ccccc2[N+](=O)[O-])NC(=S)N1` (racemic) yielded an IC50 of 50 µM. In experiment [3], the inhibition entry was “Active”. The outcome in experiment [4] was Active. Further, in experiment [1], the inhibition was 53%.
For `CC1=CC(C(C)C)NC(=S)N1` (racemic), the inhibition result in experiment [1] was “inactive”.
On the same count and under the same terms, the figure for `CC1=CC(c2ccc(Cl)cc2)NC(=S)N1` (racemic) is 10.3%; for `COc1ccc(C2C=C(C)NC(=S)N2)cc1` (racemic) it is 33.2%.
The same measure, in the same setting: under `CC1=CC(c2ccc([N+](=O)[O-])cc2)NC(=S)N1` (racemic) stands 29.8%; under `CC1=CC(c2ccc(Cl)cc2Cl)NC(=S)N1` (racemic), “inactive”; under `CC1=CC(c2ccc(F)cc2)NC(=S)N1` (racemic), “inactive”.
On the same count and under the same terms, the figure for `CC1=CC(c2ccccc2Cl)NC(=S)N1` (racemic) is 3.06%.
In the case of `CC1=CC(c2ccccc2)NC(=S)N1` (stereo unspecified), the inhibition entry in experiment [3] is “Active”. Moreover, in experiment [4], the result was Active. In experiment [1], the inhibition result was “inactive”.

The record behind these values is ChEMBL document CHEMBL3611976, “Synthesis of new 4-phenylpyrimidine-2(1H)-thiones and their potency to inhibit COX-1 and COX-2” (Eur J Med Chem, 2015).
